Data taken from ChEMBL document CHEMBL5712918, “Targeting methyltransferase PRMT5 retards the carcinogenesis and metastasis of HNSCC via epigenetically inhibiting Twist1 transcription” (Neoplasia, 2020).
Active and inactive are the calls of the source. The calls are words filed in the database; no cut-off is given here.

Tests used:
[1] = Toxicity in BALB/c nude mouse xenografted with human tongue squamous carcinoma cells assessed as effect on kidney morphology at 30 mg/kg; assay type: organism-based; conditions: in vivo
[2] = Toxicity in BALB/c nude mouse xenografted with human HSC6 cells assessed as effect on kidney morphology at 15 to 30 mg/kg; assay type: organism-based; conditions: in vivo, dose 15-30 mg/kg
Summary of the method: (§1)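 Subcutaneous xenograft in 4-week-old BALB/c nude mice given 6 × 10^7 HSC6 cells into the back. Groups were control, 15 mg/kg and 30 mg/kg. Body weight was monitored and major organs were examined for toxicity.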

[3] = Toxicity in BALB/c nude mouse xenografted with human HSC6 cells assessed as effect on liver morphology at 15 to 30 mg/kg; assay type: organism-based; conditions: in vivo, dose 15-30 mg/kg; summary of the method: as §1
HSC-6 [4] = experiment: Antitumor activity against human HSC-6 cells xenografted in BALB/c nude mouse model of orthotopic tumor assessed as as reduction in distant metastasis in lung at 30 mg/kg by H and E analysis; assay type: functional, organism-based
Rattus norvegicus [5] = experiment: Antitumor activity against 4-Nitroquinoline-1-Oxide induced cancer Sprague-Dawley rat carcinogenic model assessed as reduction in lesion area of tongue tissue at 30 mg/kg, iv administered on week 12 and measured on week 22; assay type: functional, organism-based; conditions: time 10.0 weeks
Rattus norvegicus [6] = experiment: Antitumor activity against 4-Nitroquinoline-1-Oxide induced cancer Sprague-Dawley rat carcinogenic model assessed as normal area of tongue tissue at 30 mg/kg, iv administered on week 12 and measured on week 22 (reference value: 6.7%); assay type: functional; conditions: time 10 weeks
HSC-6 [7] = experiment: Antitumor activity against human HSC-6 cells xenografted in BALB/c nude mouse model of orthotopic tumor assessed as reduction in tumor volume in tongue at 30 mg/kg by H and E staining based assay; assay type: functional, organism-based
Summary of the method: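 Orthotopic tongue xenograft: 5 × 10^5 HSC6 cells submucosally in 4-week-old BALB/c nude mice, control or 30 mg/kg (n = 12 each). Tumour volume quantified on HE-stained longitudinal tongue sections. Student's t test.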

[8] = target: Protein arginine N-methyltransferase 5 (Homo sapiens) (UniProt O14744); experiment: Inhibition of PRMT5 in human HSC-6 cells over expressing Twist1 assessed as decrease in E-cadherin protein level at 10 uM incubated for 4 days by immunoblot analysis; assay type: cell-based; conditions: time 4.0 day
Summary of the method: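 HSC6 cells stably overexpressing Flag-Twist1, with or without 10 μM for 4 days. Twist1, N-cadherin and E-cadherin proteins detected by immunoblot.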

HSC-6 [9] = experiment: Anti-invasive activity against human HSC-6 cells assessed as reduction in cell invasion at 10 uM for 4 days by transwell assay; assay type: functional, cell-based; conditions: time 4.0 day
Summary of the method: (§2)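 Transwell migration and invasion with 8-μm pore inserts. HSC6 or SCC25 cells, including lines stably overexpressing Flag-Twist1, treated at 10 μM for 4 days. Mean ± SD of three independent experiments, one-way ANOVA.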

SCC-25 = experiment: Anti-invasive activity against human SCC-25 cells assessed as reduction in cell invasion at 10 uM for 4 days by transwell assay; assay type: functional, cell-based; conditions: time 4.0 day; summary of the method: as §2
[10] = target: Protein arginine N-methyltransferase 5 (Homo sapiens) (UniProt O14744); experiment: Inhibition of PRMT5 in human HSC-6 cells assessed as reduction in H3R8me2 protein expression at 10 uM incubated for 4 days by western blot analysis; assay type: cell-based; conditions: time 4.0 day
HSC-6 [11] = experiment: Antitumor activity against human HSC-6 cells xenografted in BALB/c nude mouse assessed as reduction in tumor volume at 15 to 30 mg/kg; conditions: dose 15-30 mg/kg

Chain of Protein arginine N-methyltransferase 5 (Homo sapiens) (O14744 whole entry): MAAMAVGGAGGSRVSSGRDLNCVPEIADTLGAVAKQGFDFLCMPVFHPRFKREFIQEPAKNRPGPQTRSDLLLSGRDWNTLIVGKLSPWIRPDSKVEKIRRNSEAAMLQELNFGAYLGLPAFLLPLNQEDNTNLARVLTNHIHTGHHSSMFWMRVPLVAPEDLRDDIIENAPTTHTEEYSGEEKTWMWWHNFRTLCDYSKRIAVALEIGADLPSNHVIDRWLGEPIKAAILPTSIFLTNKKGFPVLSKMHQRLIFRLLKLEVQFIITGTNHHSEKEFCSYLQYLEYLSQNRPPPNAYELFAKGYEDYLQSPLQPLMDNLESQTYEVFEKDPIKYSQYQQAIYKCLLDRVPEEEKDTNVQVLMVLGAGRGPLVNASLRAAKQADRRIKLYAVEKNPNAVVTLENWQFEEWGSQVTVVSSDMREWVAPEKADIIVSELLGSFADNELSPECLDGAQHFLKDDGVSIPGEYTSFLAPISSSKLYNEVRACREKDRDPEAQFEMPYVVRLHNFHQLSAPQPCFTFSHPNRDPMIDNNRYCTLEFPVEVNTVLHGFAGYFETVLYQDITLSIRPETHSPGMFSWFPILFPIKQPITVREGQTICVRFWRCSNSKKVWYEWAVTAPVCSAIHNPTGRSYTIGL

Q: Which Activity [1] does the source give for `O=C(NC[C@H](O)CN1CCc2ccccc2C1)c1cc(NC2COC2)ncn1` here?
A: Non-Toxic

Q: And the Activity [2]?
A: Non-Toxic

Q: And the Activity [3]?
A: Non-Toxic

Q: What about the Activity (HSC-6 [4]) of the same molecule?
A: Active

Q: And the Activity (Rattus norvegicus [5])?
A: Active

Q: And the Activity (Rattus norvegicus [6])?
A: 38.5%

Q: And the Activity (HSC-6 [7])?
A: Active

Q: And the inhibition [8]?
A: inactive

Q: What about the Activity (HSC-6 [9]) of the same molecule?
A: Active

Q: What about the Activity (SCC-25) of the same molecule?
A: Active

Q: What about the inhibition [10] of the same molecule?
A: Active

Q: And the Activity (HSC-6 [11])?
A: Active
